Measured values published in ChEMBL document CHEMBL4152223 (Eur J Med Chem, 2018).
In brackets after ≈: the same amount, converted by molar mass.

How the values were obtained:
[1] = test system: Mycobacterium avium; assay: Antimycobacterial activity against INH/RIF/OFX resistant Mycobacterium avium 330/88 after 21 days; type: functional; details: 330/88, 504 h
[2] = test system: Mycobacterium kansasii; assay: Antimycobacterial activity against Mycobacterium kansasii 6509/96 after 7 days; type: functional; details: 6509/96, 168 h
[3] = test system: Mycobacterium kansasii; assay: Antimycobacterial activity against Mycobacterium kansasii 6509/96 after 21 days; type: functional; details: 6509/96, 504 h
[4] = test system: Mycobacterium tuberculosis; assay: Antimycobacterial activity against Mycobacterium tuberculosis H37Rv after 21 days; type: functional; details: 504 h
[5] = test system: HepG2; assay: Cytotoxicity against human HepG2 cells assessed as reduction in cell viability by MTS assay; type: cell-based
Summary of the method: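 HepG2 human hepatocellular carcinoma cells (passage 2-4) were cultured in Eagle's MEM with 10% FBS, 1% L-glutamine and non-essential amino acids. Compounds were dissolved in DMSO and tested in triplicate at eight concentrations. Viability was read by colorimetric MTS tetrazolium reduction. Controls were 100% viability and 0% viability (10% DMSO). IC50 is the concentration reducing viability to 50% of control.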

[6] = test system: Mycobacterium kansasii; assay: Antimycobacterial activity against Mycobacterium kansasii 6509/96 after 14 days; type: functional; details: 6509/96, 336 h
[7] = test system: Mycobacterium kansasii; assay: Antimycobacterial activity against Mycobacterium kansasii 235/80 after 21 days; type: functional; details: 235/80, 504 h
[8] = test system: Mycobacterium tuberculosis; assay: Antimycobacterial activity against Mycobacterium tuberculosis H37Rv after 14 days; type: functional; details: 336 h
[9] = test system: Mycobacterium kansasii; assay: Antimycobacterial activity against Mycobacterium kansasii 235/80 after 7 days; type: functional; details: 235/80, 168 h
[10] = test system: Mycobacterium kansasii; assay: Antimycobacterial activity against Mycobacterium kansasii 235/80 after 14 days; type: functional; details: 235/80, 336 h
[11] = test system: Mycobacterium avium; assay: Antimycobacterial activity against INH/RIF/OFX resistant Mycobacterium avium 330/88 after 14 days; type: functional; details: 330/88, 336 h
[12] = Selectivity index, ratio of IC50 for human HepG2 cells to MIC for Mycobacterium tuberculosis H37Rv after 14 days; type: toxicity; details: read-out: Selectivity Index
Summary of the method: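 SI is calculated as HepG2 IC50 divided by MIC. HepG2 cells (passage 2-4) were grown in EMEM with 10% FBS, L-glutamine and non-essential amino acids. Compounds in DMSO were tested in triplicate at eight concentrations, and viability was read by MTS tetrazolium reduction. IC50 is the concentration reducing viability to 50% of control. 10% DMSO served as the 0% viability control.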

Structure (SMILES) | MIC [1] | MIC [2] | MIC [3] | MIC [4] | IC50 [5] | MIC [6] | MIC [7] | MIC [8] | MIC [9] | MIC [10] | MIC [11] | selectivity ratio at 336 h [12]
CCCCCCCCCCCCCCCCNC(=O)NNC(=O)c1ccncc1 | 125 µM (≈ 50.6 µg/mL) | 32 µM (≈ 12.9 µg/mL) | 62.5 µM (≈ 25.3 µg/mL) | 62.5 µM (≈ 25.3 µg/mL) | > 50 µM | 62.5 µM (≈ 25.3 µg/mL) | 62.5 µM (≈ 25.3 µg/mL) | 32 µM (≈ 12.9 µg/mL) | 32 µM (≈ 12.9 µg/mL) | 62.5 µM (≈ 25.3 µg/mL) | 125 µM (≈ 50.6 µg/mL) | –
CCCCCCCCCNC(=O)NNC(=O)c1ccncc1 | 250 µM (≈ 76.6 µg/mL) | 62.5 µM (≈ 19.2 µg/mL) | 125 µM (≈ 38.3 µg/mL) | 125 µM (≈ 38.3 µg/mL) | > 250 µM | 125 µM (≈ 38.3 µg/mL) | 125 µM (≈ 38.3 µg/mL) | 62.5 µM (≈ 19.2 µg/mL) | 32 µM (≈ 9.81 µg/mL) | 62.5 µM (≈ 19.2 µg/mL) | 250 µM (≈ 76.6 µg/mL) | –
CCCCCCCCCNc1nnc(-c2ccncc2)o1 | 125 µM (≈ 36 µg/mL) | 125 µM (≈ 36 µg/mL) | 250 µM (≈ 72.1 µg/mL) | 62.5 µM (≈ 18 µg/mL) | > 50 µM | 250 µM (≈ 72.1 µg/mL) | 250 µM (≈ 72.1 µg/mL) | 62.5 µM (≈ 18 µg/mL) | 125 µM (≈ 36 µg/mL) | 250 µM (≈ 72.1 µg/mL) | 125 µM (≈ 36 µg/mL) | –
CCCCCCCCNc1nnc(-c2ccncc2)o1 | 125 µM (≈ 34.3 µg/mL) | 62.5 µM (≈ 17.1 µg/mL) | 125 µM (≈ 34.3 µg/mL) | 62.5 µM (≈ 17.1 µg/mL) | – | 125 µM (≈ 34.3 µg/mL) | 125 µM (≈ 34.3 µg/mL) | 62.5 µM (≈ 17.1 µg/mL) | 62.5 µM (≈ 17.1 µg/mL) | 125 µM (≈ 34.3 µg/mL) | 62.5 µM (≈ 17.1 µg/mL) | –
CCCCNC(=O)NNC(=O)c1ccncc1 | > 1000 µM | 250 µM (≈ 59.1 µg/mL) | 500 µM (≈ 118 µg/mL) | 8 µM (≈ 1.89 µg/mL) | > 3000 µM | 250 µM (≈ 59.1 µg/mL) | 1000 µM (≈ 236 µg/mL) | 8 µM (≈ 1.89 µg/mL) | 500 µM (≈ 118 µg/mL) | 1000 µM (≈ 236 µg/mL) | > 1000 µM | > 375
CCCCCNc1nnc(-c2ccncc2)o1 | > 1000 µM | 500 µM (≈ 116 µg/mL) | 1000 µM (≈ 232 µg/mL) | 62.5 µM (≈ 14.5 µg/mL) | – | 1000 µM (≈ 232 µg/mL) | 1000 µM (≈ 232 µg/mL) | 62.5 µM (≈ 14.5 µg/mL) | 500 µM (≈ 116 µg/mL) | 1000 µM (≈ 232 µg/mL) | > 1000 µM | –
CCCCCCCCCCCCCNc1nnc(-c2ccncc2)o1 | 250 µM (≈ 86.1 µg/mL) | 125 µM (≈ 43.1 µg/mL) | 250 µM (≈ 86.1 µg/mL) | 250 µM (≈ 86.1 µg/mL) | – | 250 µM (≈ 86.1 µg/mL) | 250 µM (≈ 86.1 µg/mL) | 250 µM (≈ 86.1 µg/mL) | 250 µM (≈ 86.1 µg/mL) | 250 µM (≈ 86.1 µg/mL) | 250 µM (≈ 86.1 µg/mL) | –
